Results collected from several papers.
Lines come from different studies, so protocols differ.
Cell line: HepG2
Read-out: cell growth or viability

With `CCN(CC)CCCn1cccc1/C=N/NC(=O)Nc1cc2c(Nc3ccc(F)c(Cl)c3)ncnc2cc1O[C@H]1CCOC1` the IC50 was 0.71 µM (MTT; 72 h).
For `COc1ccc(NCC(=O)Nc2c(C#N)sc(Nc3ccccc3)c2C(=O)Nc2ccc(OC)cc2)cc1`, the viability was 97.2% (SRB; 1 nM; 48 h).
With `Cc1ccc2nc(-c3ccc4c(c3)OCO4)[nH]c2c1` the IC50 was 79 µM (MTT; 48 h).
The viability of `CC(=O)Nc1cccc(-n2c(=O)n(C3CC3)c(=O)c3c(Nc4ccc(I)cc4F)n(C)c(=O)c(C)c32)c1` is reported as 42.6% (resazurin; 25 nM; 72 h).
For `COc1ccc(NC(=O)c2c(Nc3ccccc3)sc(C#N)c2NC(=O)CNc2ccccc2Cl)cc1`, the viability was 79.2% (SRB; 10 µM; 48 h).
The EC50 of `CCOC(=O)c1cn(CC)c2cc(N3CCC(Cc4ccccc4)CC3)c(F)cc2c1=O` is reported as over 40 µM (ATP luminescence; 48 h).
The IC50 of `Cc1ccc2nc(-c3ccco3)n(Cc3ccccc3)c2c1` is reported as 55.5 µM (MTT).
With `CCn1cc(-c2nc(C)no2)c(=O)c2cc(F)c(N3CCC(CN4CCOCC4)CC3)cc21` the EC50 was over 40 µM (ATP luminescence; 48 h).
`CSc1ccc(-c2nc3ccccc3[nH]2)cc1` has an IC50 of 40.1 µM (MTT; 48 h).
For `CCOC(=O)c1ccc(-n2c(C)cc(C)c(C#N)c2=O)cc1`, the viability was 76.1% (MTT; 12.5 µM; 24 h).
For `COc1ccc(NC(=O)c2c(Nc3ccccc3)sc(C#N)c2NC(=O)CNc2ccc(O)cc2)cc1`, the viability was 77.2% (SRB; 1 µM; 48 h).
With `COc1cccc(NC(=O)CN2C(=O)/C(=C/c3ccccc3)SC2=S)c1` the inhibition was 11.8% (MTT; 10 µM).
For `CCOC(=O)c1ccc(-n2c(-c3ccc(C)cc3)cc(-c3ccc(O)cc3)c(C#N)c2=O)cc1`, the viability was 25.6% (MTT; 50 µM; 24 h).
With `COc1ccc(NC(=O)c2c(Nc3ccccc3)sc(C#N)c2NC(=O)CNc2ccc([N+](=O)[O-])cc2)cc1` the viability was 100% (SRB; 1 nM; 48 h).
The IC50 of `Cc1ccc2nc(-c3ccc(Cl)cc3)n(Cc3ccccc3Cl)c2c1` is reported as 47.9 µM (MTT).
For `Cc1cc(=O)oc2ccc(-c3cc(-c4ccc(Br)cc4)nc(N)n3)c(O)c12`, the inhibition was 20% (MTT; 128 µg/mL; 72 h).
For `Cc1cc(Nc2ccc(C(=O)N/N=C/c3ccccc3)cc2)c2cccc(O)c2n1`, the inhibition was 48.9% (MTT; 20 µM).
`COc1ccc(NC(=O)c2c(Nc3ccccc3)sc(C(=O)NN=Cc3ccc(Cl)cc3)c2NC(C)=O)cc1` has a viability of 71.2% (SRB; 10 µM; 48 h).
The inhibition of `O=C(CN1C(=O)/C(=C/c2ccccn2)SC1=S)Nc1ccccc1` is reported as 10.2% (MTT; 10 µM).
For `CCOC(=O)c1ccc(-n2c(C)cc(/C=C/c3ccc(OCC)cc3)c(C#N)c2=O)cc1`, the viability was 90.3% (MTT; 12.5 µM; 24 h).
`COc1ccc(NC(=O)c2c(Nc3ccccc3)sc(C(=O)NN=Cc3cc(OC)c(OC)c(OC)c3)c2NC(C)=O)cc1` has a viability of 42.9% (SRB; 10 µM; 48 h).
For `CCOC(=O)c1ccc(-n2c(C)cc(/C=C/c3ccc(OC)cc3)c(C#N)c2=O)cc1`, the viability was 47.4% (MTT; 100 µM; 24 h).
The viability of `COc1ccc(NC(=O)c2c(Nc3ccccc3)sc(C(=O)NN=Cc3ccc(Br)cc3)c2NC(C)=O)cc1` is reported as 54.1% (SRB; 100 µM; 48 h).
With `COc1ccc(-c2cc(-c3ccc4oc(=O)cc(C)c4c3O)nc(N)n2)cc1` the inhibition was 40% (MTT; 128 µg/mL; 72 h).
